Assay outcomes deposited in PubChem BioAssay by several laboratories.
GSK3beta inhib = human GSK3beta kinase inhibition | P49841 | GST-GSK3beta kinase, ADP-Glo luminescence, 60 min; active compounds read low | activity score (negative = inhibition), % at 10 µM | 300,000 tested, 0.038% active;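 active means more than half of replicate wells score below -50%, meaning over 50% inhibition versus plate controls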;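 further: 0% = median DMSO wells and -100% = median GW8510 positive control wells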
Target sequence (P49841 whole entry, looked up): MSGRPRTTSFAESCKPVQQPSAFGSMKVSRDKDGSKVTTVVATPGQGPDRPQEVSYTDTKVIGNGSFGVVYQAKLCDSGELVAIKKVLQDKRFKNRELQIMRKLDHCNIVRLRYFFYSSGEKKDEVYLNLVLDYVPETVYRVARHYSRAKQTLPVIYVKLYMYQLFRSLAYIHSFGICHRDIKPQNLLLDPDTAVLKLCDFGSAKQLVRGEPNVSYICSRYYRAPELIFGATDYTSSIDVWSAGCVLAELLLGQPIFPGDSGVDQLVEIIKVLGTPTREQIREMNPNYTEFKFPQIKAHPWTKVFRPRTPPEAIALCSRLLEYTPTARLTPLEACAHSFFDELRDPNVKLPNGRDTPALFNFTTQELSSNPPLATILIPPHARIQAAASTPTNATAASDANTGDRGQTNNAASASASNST
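Test system: GST-tagged human GSK3beta kinase, cell-free; evaluation: activity score scaled between in-plate DMSO and GW8510 controls; measured by: ADP-Glo luminescence; incubation: 60 min reaction, RT; benchmarks: DMSO and 20 µM GW8510; reagent: peptide substrate plus 25 µM ATP (final); medium: Tris/MgCl2 kinase buffer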
Arr AP2 block = blocks beta-arrestin peptide binding to AP2 adaptin. FITC-arrestin peptide / GST-AP2 beads, flow cytometry; AP2 beta2 appendage carries R879A mutation. inhibition, % at 10 µM. 340,000 tested, 0.31% active. AID 504490;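 active means inhibition above a set limit, near 3 SD of compounds lacking own fluorescence, cut at about 54% in these data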;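 further: plate controls were DMSO wells for no effect and 5 µM unlabelled arrestin peptide for full effect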
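Measured by: flow cytometry, FL1 (488/535 nm); Material: AP2 appendage R879A on GSH beads; Evaluation: percent response; Timing: pre-incubation 12 min, peptide binding 1 h, room temperature; Also added: 50 nM FITC-arrestin peptide; Medium: PBS with 0.05% Tween 20 and 0.1% BSA.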
Rin1 Abl inh = human Rin1-Abl interaction inhibition | inhibition, % at 7.35 µM | 360,000 tested, 0.4% active | AID 588664 | P00519+Q13671 | TR-FRET Rin1/Abl binding, biochemical; in the data active means inhibition above about 5%, passing the limit was not always enough
STK33 kinase inh = human STK33 kinase inhibition; Q9BYT3; purified STK33, MBP phosphorylation, ADP-Glo luminescence; inhibition, % at 10 µM; 320,000 tested, 0.073% active;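 active means inhibition at or above 25%, using the most active replicate where run in duplicate; inactive means inhibition below 25%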
Dyrk1A ADPGlo = Dyrk1A (rat) kinase inhibition; Q63470; ADP-Glo luminescence, NFATc1 peptide; inhibition, % at 12.5 µM; 310,000 tested, 0.43% active; in the data active means inhibition above about 50%;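 further: plate controls were vehicle with enzyme for no effect and no enzyme for full effect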
GSK3 alpha inh = human GSK-3 alpha kinase inhibition; 320,000 tested, 0.1% active; inhibition, % at 10 µM; P49840; ADP-Glo luminescence, 60 min;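 active means more than half of replicates show inhibition above 20%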;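 further: GST-tagged GSK-3 alpha with peptide substrate and 25 µM ATP; 0% = DMSO neutral wells and 100% = GW8510 positive control wells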
Dyrk1A artifact = counter-screen for Dyrk1A inhibitors: ADP-Glo luciferase artifacts | shares compounds with Dyrk1A ADPGlo | ADP-Glo luciferase artifact assay, no Dyrk1A, luminescence | AC50, µM (series often up to 12 µM), for inactives: top-dose activity change, negative = inhibition | 1,300 tested, under 10 active;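 active means fitted half-maximal dose AC50 no more than ten times the top valid tested dose, with luminescence dropping as dose rises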
An asterisk follows results filed as active; x = no result given. A selection: hits, their analogues and other compounds. The true share with any hit is near 0.99%.

SMILES	GSK3beta inhib	Arr AP2 block	Rin1 Abl inh	STK33 kinase inh	Dyrk1A ADPGlo	GSK3 alpha inh	Dyrk1A artifact
Cc1occc1C(=O)/C(C#N)=C/c1ccc(O)c(Br)c1	1	15	1	4	67*	-1	7%
COc1cccc(NC(=O)CN(C)C(=O)CC2CC3CCC2C3)c1 (configuration not stated)	1	27	3	-2	4	-2	x
COCCCNc1c2c3c(cccc3[nH]c1=O)C(=O)c1ccccc1-2	x	12	-97	23	65*	40	15%
COc1ccc(CCNC(=O)c2ccc(OC)c(OC)c2)cc1OC	x	12	-4	-2	-5	-2	x
O=S(OCCN1CCCC1)C(c1ccccc1)c1ccccc1 (configuration not stated)	x	34	3	x	x	x	x
O=c1c2ccccc2nnn1CSc1nnc(-c2ccc3c(c2)OCO3)o1	-24	24	1	-1	56*	44	8%
COc1cc(O)cc2cc3c(c(O)c12)C(=O)CC(C)(O)O3 (configuration not stated)	x	12	-2	8	108*	21	5%
O=C(COC(=O)c1cc([N+](=O)[O-])ccc1NCCO)c1ccc(Cl)cc1	3	0	-1	0	-4	6	x
c1cncc(-c2nc(NCc3ccco3)c3ccccc3n2)c1	-3	-3	-1	5	53*	11	10%
COc1cc(/C=C2\SC(=S)N(NC(=O)c3cccc(O)c3)C2=O)ccc1O	-9	-1	0	0	61*	2	5%
COc1ccc(NC(=O)N(C)C[C@H]2Oc3ccc(NC(=O)CCN4CCOCC4)cc3C(=O)N([C@H](C)CO)C[C@@H]2C)cc1	x	2	5	2	56*	-3	9%
CN(C)CCNc1ccc(CO)c2sc3ccc(O)cc3c(=O)c12	x	18	-20	x	77*	x	7%
Cn1nc(C(C)(C)C)cc1C(=O)N1CCCC(c2cc(C(=O)Nc3ccccc3Cl)no2)C1 (configuration not stated)	x	x	-3	x	x	x	x
CCOC(=O)C1CCCN(c2c(NCCCN3CCCC(C)C3)c(=O)c2=O)C1 (configuration not stated)	1	5	6	-1	59*	-2	7%
Nc1nc(Nc2ccccc2)sc1C(=O)c1ccccc1	-71*	9	-1	12	81*	92*	8%
CC(C)Cn1c(N)c(C(=O)COC(=O)c2nccnc2N)c(=O)n(C)c1=O	x	19	3	-1	0	8	x
O=C(COC(=O)c1ccccc1NC(=O)c1ccccc1)c1cccc([N+](=O)[O-])c1	2	-15	0	-5	-3	1	x
COc1ccc2c(c1)OC[C@H]1[C@H]2N2C(=O)CN(CC3CCCO3)C(=O)[C@@]2(C)[C@H]1c1ccccc1 (some centres not stated)	x	5	3	-1	50*	0	8%
O=C(Cn1cc(COc2ccc(Cl)c(Cl)c2)nn1)NS(=O)(=O)c1ccccc1C(F)(F)F	x	x	0	x	x	x	x
CC(C)(C)OC(=O)N[C@H](C(=O)OC(C)(C)C)c1ccc2ccccc2c1	x	-1	1	-2	8	-2	x
CC(=O)C1=C(O)C(=O)N(c2ccc(C(=O)O)cc2)C1c1ccc([N+](=O)[O-])cc1 (configuration not stated)	-3	-3	2	-1	-2	-2	x
COc1ccc(-n2c(C)nc3cc(C(=O)NCc4ccc5c(c4)OCO5)ccc32)cc1	4	-6	0	-2	57*	-1	9%
O=C(Nc1cccc2nsnc12)c1ccc2c(c1)OCO2	3	-1	-2	2	54*	0	2%
Cc1ccc(C2=C(O)C(=O)C(c3ccc(C)cc3)=C(O)C2=O)cc1	x	1	2	x	1	x	x
O=C(O)c1ccc(-c2ccc(/C=c3/sc4nc5ccccc5n4c3=O)o2)cc1Cl	0	-120	1	0	54*	-4	11%
CCOC(=O)C1CCCN(C(=O)c2cc(C#N)cs2)CC1 (configuration not stated)	x	x	-3	x	x	x	x
O=C(Nc1nc2c(s1)CCCC2)c1ccc(N2C(=O)CCC2=O)cc1	2	38	-1	2	67*	0	8%
